Assay [1] in a line: Cytotoxicity against human 502713 cells at 1 uM after 48 hrs. Type of assay: functional. To be noted: Homo sapiens, 502713, 48 h. In a few lines: (§1)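 SRB growth assay. DMSO stock (1 × 10^-2 M) diluted in RPMI-1640 (2 mM glutamine, pH 7.4, 10% FCS, antibiotics). Trypsinized subconfluent cells with >97% viability (trypan blue) seeded at 10^5 cells/ml and grown 24 h, then exposed to compound 48 h at 37 °C, 5% CO2. Fixed with TCA at 4 °C for 1 h, stained with 0.4% SRB, solubilized in 0.01 M Tris pH 10.4, OD read at 540 nm. Run in triplicate; mean of three experiments.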

Assay [2] relates to DU-145. The assay is described as follows: Cytotoxicity against human DU145 cells at 1 uM after 48 hrs. Type of assay: functional. To be noted: DU-145, 48 h. Summed up: as §1
Assay [3] relates to SW-620. Description: Cytotoxicity against human SW620 cells at 1 uM after 48 hrs. Type of assay: functional. To be noted: SW-620, 48 h. Summed up:
as §1

Another assay concerns COLO 205. Description: Cytotoxicity against human Colo205 cells at 1 uM after 48 hrs. Type of assay: functional. To be noted: COLO 205, 48 h. In a few lines:
as §1

In assay [4] the test system is MCF7. Description: Cytotoxicity against human MCF7 cells at 1 uM after 48 hrs. Type of assay: functional. Conditions: MCF7, 48 h. Summed up: as §1
For assay [5], the system named is DU-145. The assay is described as follows: Cytotoxicity against human DU145 cells at 10 uM after 48 hrs. Conditions: DU-145, 48 h. Type of assay: functional. In a few lines: as §1
For assay [6], the system named is HT-29. Description: Cytotoxicity against human HT29 cells at 10 uM after 48 hrs. Type of assay: functional. Conditions: HT-29, 48 h. In a few lines: as §1
The subject of assay [7] is SW-620. The assay is described as follows: Cytotoxicity against human SW620 cells at 10 uM after 48 hrs. Type of assay: functional. To be noted: SW-620, 48 h. Summed up: as §1
In a further assay the test system is HL-60. Description: Induction of apoptosis in human HL60 cells assessed as nucleosomal DNA fragmentation at 1 uM after 6 hrs. Type of assay: functional, cell-based. Summed up:
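HL-60 cells (2 × 10^6/3 ml) exposed to 1 µM compound for 6 h, with camptothecin as positive control and DMSO vehicle in untreated controls. DNA was extracted and run on 1.8% agarose gel to look for laddering.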

The nature of assay [8]: Cytotoxicity against human 502713 cells at 10 uM after 48 hrs. Type of assay: functional. To be noted: Homo sapiens, 502713, 48 h. In a few lines: as §1
For assay [9], the system named is MCF7. Description: Cytotoxicity against human MCF7 cells at 10 uM after 48 hrs. Type of assay: functional. To be noted: MCF7, 48 h. In a few lines:
as §1

In assay [10] the test system is MCF7. The assay is described as follows: Cytotoxicity against human MCF7 cells at 50 uM after 48 hrs. Type of assay: functional. To be noted: MCF7, 48 h. Summed up: (§2)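 Stock 1 × 10^-2 M in DMSO, diluted in RPMI-1640 (2 mM glutamine, pH 7.4, 10% FCS, penicillin/streptomycin). Cells grown at 37 C, 5% CO2; subconfluent cells trypsinised, >97% viable by trypan blue. Seeded at 10^5 cells/ml, grown 24 h, then exposed 48 h. TCA fixation at 4 C for 1 h, sulforhodamine B staining, Tris pH 10.4 solubilisation, OD 540 nm. Triplicate; mean of three experiments.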

Assay [11] concerns SW-620. The assay is described as follows: Cytotoxicity against human SW620 cells at 50 uM after 48 hrs. To be noted: SW-620, 48 h. Type of assay: functional. Summed up:
as §2

Assay [12] is described as follows: Cytotoxicity against human 502713 cells at 50 uM after 48 hrs. Type of assay: functional. Conditions: Homo sapiens, 502713, 48 h. Summed up:
as §2

For assay [13], the system named is DU-145. Description: Cytotoxicity against human DU145 cells at 50 uM after 48 hrs. Type of assay: functional. Conditions: DU-145, 48 h. In a few lines:
as §2

Assay [14] has as its system HT-29. Description: Cytotoxicity against human HT29 cells at 50 uM after 48 hrs. Type of assay: functional. Conditions: HT-29, 48 h. Summed up:
as §2

Usually inhibition stands for the share of the control response that was lost under treatment. A lower inhibition goes with little suppression.

Calls of active or inactive are those of the source. No cut-off for these calls is given here.

Take `COc1cccc2c1C(=O)c1c(O)c3c(c(O)c1C2=O)C[C@@](O)(C(=O)CO)C[C@@H]3O[C@H]1C[C@H](N)[C@H](O)[C@H](C)O1` [DOXORUBICIN]: the inhibition at 1 µM was 5% in assay [1]; 56% with DU-145 [2]; 36% with SW-620 [3]; 62% in the assay on COLO 205; 74% with MCF7 [4].

Turning to `C[C@H]1[C@H](C)CC[C@]2(C)CC[C@]3(C)C(=CC[C@@H]4[C@@]5(C)CC[C@@H](O)[C@](C)(N)[C@@H]5CC[C@]43C)[C@H]12`, the inhibition at 1 µM in assay [1] was 35%; in the assay with DU-145 [2] it was 3%; in the assay on SW-620 [3] it was 45%; in the assay on COLO 205, 30%; in the assay on MCF7 [4] it was 0%. In addition, the inhibition at 10 µM in the assay with DU-145 [5] is 82%; in the assay on HT-29 [6], 79%; in the assay with SW-620 [7], 73%; in assay [8] it was 99%; with MCF7 [9], 42%. Moreover, in the assay on HL-60, the result was Active.

For `O=c1[nH]cc(F)c(=O)[nH]1` [FLUOROURACIL], the inhibition at 50 µM came to 20% in the assay on MCF7 [10]; 41% in the assay with SW-620 [11]; 25% in assay [12]; 31% in the assay with DU-145 [13]; 36% with HT-29 [14].

On to `C[C@H]1[C@H](C)CC[C@]2(C)CC[C@]3(C)C(=CC(=O)[C@@H]4[C@@]5(C)CC[C@@H](O)[C@](C)(N)[C@@H]5CC[C@]43C)[C@H]12`, for which the inhibition at 1 µM in assay [1] came to 48%; in the assay with DU-145 [2], 16%; in the assay on SW-620 [3] it was 75%; in the assay with COLO 205 it was 48%; in the assay with MCF7 [4], 0%. Moreover, the inhibition at 10 µM in the assay on DU-145 [5] was found to be 94%; in the assay with HT-29 [6], 71%; with SW-620 [7], 87%; in assay [8] it was 86%; in the assay with MCF7 [9], 44%. In addition, in the assay on HL-60, the outcome was Active.

Consider `CC(=O)O[C@@H]1CC[C@]2(C)[C@H]3C(=O)C=C4[C@@H]5[C@@H](C)[C@H](C)CC[C@]5(C)CC[C@@]4(C)[C@]3(C)CC[C@H]2[C@@]1(C)N`, for which the inhibition at 10 µM stood at 16% in the assay with DU-145 [5]; 21% in the assay with HT-29 [6]; 72% in the assay on SW-620 [7]; 55% in [8]; 1% with MCF7 [9]. Besides, the outcome in the assay on HL-60 was Active.

As to `CC[C@@]1(O)C(=O)OCc2c1cc1n(c2=O)Cc2cc3ccccc3nc2-1`, the outcome in the assay on HL-60 was Active.

For `CC(=O)N[C@]1(C)[C@@H]2CC[C@]3(C)[C@H](C(=O)C=C4[C@@H]5[C@@H](C)[C@H](C)CC[C@]5(C)CC[C@]43C)[C@@]2(C)CC[C@H]1OC(C)=O`, the inhibition at 10 µM with DU-145 [5] worked out at 9%; in the assay on HT-29 [6] it was 0%; with SW-620 [7], 0%; in assay [8] it was 20%; in the assay with MCF7 [9] it was 62%.

`CC(=O)O[C@H]1CC[C@@]2(C)[C@@H](CC[C@]3(C)[C@@H]2CC=C2[C@@H]4[C@@H](C)[C@H](C)CC[C@]4(C)CC[C@]23C)[C@@]1(C)C(=O)O`: the inhibition at 10 µM with DU-145 [5] was 0%; in the assay with HT-29 [6] it was 17%; in the assay on SW-620 [7], 20%; in [8] it was 12%; with MCF7 [9], 15%.

As for `CCCC(=O)N[C@]1(C)[C@@H]2CC[C@]3(C)[C@H](C(=O)C=C4[C@@H]5[C@@H](C)[C@H](C)CC[C@]5(C)CC[C@]43C)[C@@]2(C)CC[C@H]1OC(=O)CCC`, the inhibition at 10 µM with DU-145 [5] worked out at 0%; with HT-29 [6] it was 0%; with SW-620 [7] it was 0%; in assay [8], 12%; with MCF7 [9], 0%.

`COC(=O)[C@@]1(C)[C@H](O)CC[C@@]2(C)[C@H]1CC[C@]1(C)[C@@H]2C(=O)C=C2[C@@H]3[C@@H](C)[C@H](C)CC[C@]3(C)CC[C@]21C`: the inhibition at 10 µM was 12% in the assay with DU-145 [5]; 0% with HT-29 [6]; 1% with SW-620 [7]; 19% in assay [8]; 0% with MCF7 [9].

Consider `CC(=O)O[C@H]1CC[C@@]2(C)[C@@H](CC[C@]3(C)[C@@H]2C(=O)C=C2[C@@H]4[C@@H](C)[C@H](C)CC[C@]4(C)CC[C@]23C)[C@@]1(C)N=C=O`, for which the inhibition at 10 µM in the assay on DU-145 [5] was found to be 0%; with HT-29 [6], 5%; in the assay on SW-620 [7], 20%; in assay [8], 0%; in the assay with MCF7 [9] it was 9%.

`C[C@H]1[C@H](C)CC[C@]2(C)CC[C@]3(C)C(=CC(=O)[C@@H]4[C@@]5(C)CC[C@H](O)[C@](C)(N)[C@@H]5CC[C@]43C)[C@H]12`: the inhibition at 10 µM with DU-145 [5] worked out at 0%; in the assay with HT-29 [6], 0%; with SW-620 [7], 7%; in [8], 0%; with MCF7 [9], 17%.

With `CCC(=O)N[C@@]1(C)[C@@H](OC(=O)CC)CC[C@@]2(C)[C@H]1CC[C@]1(C)[C@@H]2CC=C2[C@@H]3[C@@H](C)[C@H](C)CC[C@]3(C)CC[C@]21C`, the inhibition at 10 µM in the assay on DU-145 [5] amounted to 11%; in the assay on HT-29 [6], 24%; with SW-620 [7], 13%; in assay [8], 0%; in the assay on MCF7 [9] it was 0%.

With `CC(=O)O[C@@H]1CC[C@@]2(C)[C@@H](CC[C@]3(C)[C@@H]2C(=O)C=C2[C@@H]4[C@@H](C)[C@H](C)CC[C@]4(C)CC[C@]23C)[C@@]1(C)N=C=O`, the inhibition at 10 µM was determined as 0% in the assay with DU-145 [5]; 0% in the assay on HT-29 [6]; 0% in the assay with SW-620 [7]; 2% in assay [8]; 10% in the assay with MCF7 [9].

Turning to `CC(=O)O[C@@H]1CC[C@]2(C)[C@H]3CC=C4[C@@H]5[C@@H](C)[C@H](C)CC[C@]5(C)CC[C@@]4(C)[C@]3(C)CC[C@H]2[C@@]1(C)N`, the inhibition at 1 µM was found to be 6% in assay [1]; 0% in the assay with DU-145 [2]; 18% in the assay with SW-620 [3]; 34% in the assay with COLO 205; 0% with MCF7 [4]. In addition, the inhibition at 10 µM with DU-145 [5] came out at 92%; in the assay with HT-29 [6], 44%; in the assay on SW-620 [7] it was 80%; in [8], 96%; with MCF7 [9] it was 10%. Besides, the result with HL-60 was Active.

The values above are taken from ChEMBL document CHEMBL1138253, “Cytotoxic and apoptotic activities of novel amino analogues of boswellic acids” (2007).
